Laboratory results: ChEMBL document CHEMBL4732200, “Synthesis and antiviral activity of a series of novel quinoline derivatives as anti-RSV or anti-IAV agents” (Eur J Med Chem, 2021)
Calls of active or inactive are those of the source. No cut-off for these calls is given here.

Columns and labels:
[1] = tested on: Respiratory syncytial virus; experiment: Antiviral activity against RSV Long expressing mGFP infected in HEp-2 cells assessed as reduction in viral replication after 48 hrs by MTS assay; assay type: functional, organism-based; conditions: human respiratory syncytial virus, HEp-2, 48 h
In short: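 HEp-2 cells plated in 96-well plates; after 24 h, virus alone or virus plus compound added; 48 h incubation. MTS (2 mg/ml) added for 3 h at 37 °C, 5% CO2; absorbance read at 490 nm. Controls were mock-treated cells (uninfected, or infected without compound), with cell activity set as 100%.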

[2] = Cytotoxicity against human HEp-2 cells assessed as reduction in cell viability after 48 hrs by MTS assay; assay type: cell-based
[3] = Selectivity index, ratio of CC50 for cytotoxicity against human HEp-2 cells to IC50 for antiviral activity against RSV Long expressing mGFP infected in HEp-2 cells; assay type: toxicity, cell-based; conditions: read-out: Ratio CC50/IC50
Influenza A virus [4] = experiment: Antiviral activity against Influenza A virus A/WSN/33(H1N1) infected in human HEK-293T cells assessed as inhibition of viral replication after 48 hrs by CCK-8 assay; assay type: functional, organism-based; conditions: A/WSN/1933(H1N1)
HEK-293T = experiment: Cytotoxicity against human HEK-293T cells assessed as reduction in cell viability after 48 hrs by CCK-8 assay; assay type: cell-based
In short: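 Cytotoxicity in 293T cells in 96-well plates incubated with compounds at six concentrations (top 200) for 48 h. CCK-8 solution added and OD read at 450 nm. DMSO-only cells served as control.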

[5] = Selectivity index, ratio of CC50 for cytotoxicity against human HEK-293T cells to IC50 for antiviral activity against Influenza A virus A/WSN/33(H1N1) […] cells; assay type: toxicity, cell-based; conditions: read-out: Ratio CC50/IC50
Influenza A virus [6] = experiment: Antiviral activity against Influenza A virus A/WSN/33(H1N1) infected in human HEK-293T cells assessed as inhibition of viral replication at 10 uM after 48 hrs by CCK-8 assay relative to control; assay type: functional, A/WSN/1933(H1N1); parameters: scale not given: the % may be the effect or the level left
[7] = tested on: Respiratory syncytial virus; experiment: Potency index, ratio of ribavirin IC50 to test compound IC50 for antiviral activity against RSV Long expressing mGFP infected in HEp-2 cells; assay type: functional
Influenza A virus [8] = experiment: Potency index, ratio of ribavirin IC50 to test compound IC50 for antiviral activity against Influenza A virus A/WSN/33(H1N1) infected in human HEK-293T cells; assay type: functional, A/WSN/1933(H1N1)
Influenza A virus [9] = experiment: Antiviral activity against Influenza A virus A/WSN/33(H1N1) infected in human A549 cells assessed as inhibition of viral replication at 10 uM after 2 to 6 hrs; assay type: functional, organism-based; conditions: A/WSN/1933(H1N1), time 2-6 hrs
[10] = (§1) Inhibition of Influenza A virus A/WSN/33(H1N1) RNA polymerase expressed in HEK-293T cells after 24 hrs by dual luciferase reporter gene assay; assay type: cell-based, HEK293T
In short: (§2)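 HEK293T cells transfected with pCAGGS plasmids for PB2, PB1, PA and NP, plus a pol-driven firefly luciferase reporter and SV40-Renilla, with or without compound at the indicated concentrations. vRNA transcription read as firefly and Renilla luciferase at 24 h post-transfection.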

HEK293T = experiment: as §1; assay type: cell-based; in short: as §2

SMILES | IC50 [1] | CC50 at 48 h [2] | selectivity ratio [3] | IC50 (Influenza A virus [4]) | IC50 (HEK-293T) | selectivity ratio [5] | Activity (Influenza A virus [6]) | Ratio IC50 [7] | Ratio IC50 (Influenza A virus [8]) | Activity (Influenza A virus [9]) | IC50 [10] | inhibition (HEK293T)
CC(C)(C)OC(=O)N[C@@H]1CCN(c2ccc3cccc(OCC(=O)NCc4ccccc4)c3n2)C1 | 35.3 µM | 58.6 µM | 1.66 | 4.99 µM | 49.9 µM | 9.99 | >70% |  |  |  |  | 
O=C(COc1cccc2ccc(N3CCCC3)nc12)NCc1ccccc1 | 55.8 µM | 540 µM | 9.68 | 13.3 µM | > 100 µM | > 7.5 |  |  |  |  |  | 
c1cc(OCCCCCN2CCOCC2)c2nc(N3CCCC3)ccc2c1 | 31.3 µM | 173 µM | 5.52 | 32.4 µM | > 100 µM | > 3.08 |  |  |  |  |  | 
CN1CCN(c2ccc3cccc(OCC(=O)NCc4ccccc4)c3n2)CC1 | 19.3 µM | 264 µM | 13.7 | 9.87 µM | > 100 µM | > 10.1 |  |  |  |  |  | 
c1cc(OCCCN2CCOCC2)c2nc(N3CCCC3)ccc2c1 | 14.1 µM | 552 µM | 39.2 | 50.7 µM | > 100 µM | > 1.97 |  |  |  |  |  | 
O=C(COc1cccc2ccc(N3CCCCC3)nc12)NCc1ccccc1 | 26.1 µM | 1740 µM | 66.7 |  |  |  |  |  |  |  |  | 
O=C(COc1cccc2ccc(N3CCCC3)nc12)NCc1cccc(Cl)c1 | 30.2 µM | 73 µM | 2.41 |  |  |  |  |  |  |  |  | 
O=C(COc1cccc2ccc(Cl)nc12)NCc1ccccc1 | 20.7 µM | 528 µM | 25.6 |  |  |  |  |  |  |  |  | 
O=C(COc1cccc2ccc(N3CCCC3)nc12)Nc1ccccc1 | 16.5 µM | 304 µM | 18.4 |  |  |  |  |  |  |  |  | 
COc1ccc(CNC(=O)COc2cccc3ccc(N4CCCC4)nc23)cc1 | 3.7 µM | 2490 µM | 673 |  |  |  |  | 2.5 |  |  |  | 
CCOC(=O)COc1cccc2ccc(N3CCCC3)nc12 | 16.4 µM | 826 µM | 50.3 |  |  |  |  |  |  |  |  | 
CC(C)(C)OC(=O)N1CCN(c2ccc3cccc(OCC(=O)NCc4ccccc4)c3n2)CC1 | 16.9 µM | 1370 µM | 80.9 | 1.87 µM | > 100 µM | > 53.5 | >70% |  | 8.2 | Active | 1.93 µM | Dose-dependent effect
O=C(COc1cccc2ccc(N3CCCC3)nc12)NCc1ccc(F)cc1 | 4.41 µM | 2130 µM | 483 |  |  |  |  | 2.5 |  |  |  | 
NC(=O)c1ncn([C@@H]2O[C@H](CO)[C@@H](O)[C@H]2O)n1 [RIBAVIRIN] | 17.3 µM | 3040 µM | 175 |  | > 100 µM | > 6.51 |  |  |  |  |  | 
c1cc(OCCCCN2CCOCC2)c2nc(N3CCCC3)ccc2c1 | 11.6 µM | 691 µM | 59.6 |  |  |  |  |  |  |  |  | 
O=C(COc1cccc2ccc(N3CCOCC3)nc12)NCc1ccccc1 | 36.1 µM | 46.2 µM | 1.28 |  |  |  |  |  |  |  |  | 

SMILES | IC50 [1] | CC50 at 48 h [2] | selectivity ratio [3] | IC50 (Influenza A virus [4]) | IC50 (HEK-293T) | selectivity ratio [5] | Activity (Influenza A virus [6]) | Ratio IC50 [7] | Ratio IC50 (Influenza A virus [8]) | Activity (Influenza A virus [9]) | IC50 [10] | inhibition (HEK293T)
O=C(COc1cccc2ccc(N3CCCC3)nc12)NCc1ccccc1Br | 182 µM | 312 µM | 1.71 |  |  |  |  |  |  |  |  | 
O=C(COc1cccc2ccc(N3CCCC3)nc12)NCc1cccc(F)c1 | 2920 µM | 444 µM | 0.15 |  |  |  |  |  |  |  |  | 
COc1cccc(CNC(=O)COc2cccc3ccc(N4CCCC4)nc23)c1 | 6.93 µM | 74.3 µM | 10.7 |  |  |  |  | 2.5 |  |  |  | 
CS(=O)(=O)c1ccc(CNC(=O)COc2cccc3ccc(N4CCCC4)nc23)cc1 | 221 µM | 1360 µM | 6.14 |  |  |  |  |  |  |  |  | 
O=C(COc1cccc2ccc(N3CCCC3)nc12)NCc1ccc(C(F)(F)F)cc1 | 27.8 µM | 327 µM | 11.8 | 36.1 µM | > 100 µM | > 2.77 |  |  |  |  |  | 
O=C(COc1cccc2ccc(N3CCCC3)nc12)NCc1ccc(Br)cc1 |  |  |  | 42.3 µM | > 100 µM | > 2.36 |  |  |  |  |  | 
O=C(COc1cccc2ccc(N3CCCC3)nc12)NCc1ccco1 | 22.9 µM | 249 µM | 10.9 |  |  |  |  |  |  |  |  | 
CCOc1ccccc1CNC(=O)COc1cccc2ccc(N3CCCC3)nc12 | 45.7 µM | 113 µM | 2.48 | 7.46 µM | > 100 µM | > 13.4 |  |  |  |  |  | 
CN(C)c1ccc2cccc(OCC(=O)NCc3ccccc3)c2n1 | 3.1 µM | 168 µM | 54.1 | 14.2 µM | > 100 µM | > 7.02 |  | 2.5 |  |  |  | 
O=C(COc1cccc2ccc(N3CCCC3)nc12)NCC1CC1 | 29 µM | 580 µM | 20 |  |  |  |  |  |  |  |  | 
O=C(COc1cccc2ccc(N3CCCC3)nc12)NC12CC3CC(CC(C3)C1)C2 |  |  |  | 11.5 µM | > 100 µM | > 8.73 |  |  |  |  |  | 
CC(C)(C)OC(=O)N[C@H]1CCN(c2ccc3cccc(OCC(=O)NCc4ccccc4)c3n2)C1 | 4.57 µM | 43.8 µM | 9.59 | 5.11 µM | 58 µM | 11.3 | >70% | 2.5 |  |  |  | 
CNc1ccc2cccc(OCC(=O)NCc3ccccc3)c2n1 | 10.3 µM | 94.8 µM | 9.2 |  |  |  |  |  |  |  |  | 
CCOc1ccccc1NC(=O)COc1cccc2ccc(N3CCCC3)nc12 | 33.2 µM | 1040 µM | 31.5 |  |  |  |  |  |  |  |  | 
O=C(COc1cccc2ccc(N3CCCC3)nc12)NCc1ccc(Cl)cc1 | 39.2 µM | 245 µM | 6.26 |  |  |  |  |  |  |  |  | 
